According to ChEMBL document CHEMBL4673194 (RSC Med Chem, 2021):
The source made the active and inactive calls. The calls are words filed in the database; no cut-off is given here.

Assays:
[1] = target: T1, Enoyl-[acyl-carrier-protein] reductase [NADH] (Mycobacterium tuberculosis) (UniProt P9WGR1); test: Inhibition of Mycobacterium tuberculosis InhA at 40 uM using DD-CoA as substrate relative to control
T1 sequence (whole entry): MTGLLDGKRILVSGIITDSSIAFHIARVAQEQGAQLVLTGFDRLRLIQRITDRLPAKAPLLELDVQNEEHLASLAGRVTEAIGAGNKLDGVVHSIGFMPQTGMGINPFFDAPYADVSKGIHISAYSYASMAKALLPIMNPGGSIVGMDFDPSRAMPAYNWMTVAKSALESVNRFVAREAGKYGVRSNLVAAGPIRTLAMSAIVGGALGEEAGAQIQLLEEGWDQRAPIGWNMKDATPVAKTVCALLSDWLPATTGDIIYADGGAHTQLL
Outline: (§1)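 Wild-type InhA (100 nM) starts the reaction with 25 μM trans-2-dodecenoyl-CoA and 250 μM NADH in 30 mM PIPES, 150 mM NaCl, pH 6.8. Compound is present at a fixed 40 or 50 μM. Initial velocity is compared with a no-inhibitor control and expressed as percent inhibition.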

Vero = test: Cytotoxicity against African green monkey Vero cells assessed as reduction in cell viability incubated for 48 hrs by neutral red assay; type: cell-based; conditions: Chlorocebus sabaeus
Outline: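 Vero cells grown in MEM with 10% heat-inactivated FCS, 0.15% NaHCO3, penicillin and streptomycin at 37 °C, 5% CO2. Seeded at 25 000 cells per well, 24 h, then compound for 48 h. Viable cells by neutral red uptake. IC50 from log plots of growth inhibition against concentration. Doxorubicin positive control, DMSO vehicle control. Top concentration 20 μM.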

[2] = system: Mycobacterium tuberculosis; test: Antitubercular activity against Mycobacterium tuberculosis H37Rv assessed as reduction in microbial growth incubated for 5 days by visual inspection method; type: functional; conditions: 120 h, time 5 day
Outline: (§2)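 Two-fold serial dilution in Middlebrook 7H9-ADS-Gly broth, final concentrations 20 down to 1.25 μM, from DMSO stocks. Inoculated with about 10^6 CFU of mid-log H37Rv, incubated 37 °C for five days. Turbidity recorded visually, then MTT added. MIC is the lowest concentration preventing growth (yellow colour). Three biological repeats, each in technical duplicate; rifampicin control.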

Leishmania donovani = test: Antileishmanial activity against promastigote form of Leishmania donovani S1 Sudan assessed as reduction in parasite growth incubated for 72 hrs by alamar blue assay; type: functional, organism-based
Outline: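 S1 Sudan promastigotes kept at 26 °C in RPMI-1640 (no bicarbonate or pyruvate) with 10% FBS, subcultured twice weekly. Compounds added to promastigotes at 2 × 10^6 cells per mL at final 40, 8 and 1.6 μg mL−1, 72 h at 26 °C. Growth read by Alamar blue. IC50 from non-linear dose–response logistic regression. Triplicate. Pentamidine and amphotericin B standards.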

[3] = Lipophilicity, log P of the compound; type: physicochemical; conditions: octanol/water
[4] = target: T1, Enoyl-[acyl-carrier-protein] reductase [NADH] (Mycobacterium tuberculosis); test: Inhibition of Mycobacterium tuberculosis InhA at 50 uM using DD-CoA as substrate relative to control; outline: as §1
[5] = target: T1, Enoyl-[acyl-carrier-protein] reductase [NADH] (Mycobacterium tuberculosis); test: Inhibition of recombinant Mycobacterium tuberculosis InhA expressed in Escherichia coli BL21 using DD-CoA as substrate by UV-Vis spectrophotometry; conditions: time 5.0 min
[6] = system: Mycobacterium tuberculosis; test: Antitubercular activity against Mycobacterium tuberculosis H37Rv assessed as reduction in microbial growth incubated for 1 week by MTT assay; type: functional; conditions: 168 h, time 1 weeks
[7] = system: Mycobacterium tuberculosis; test: Antitubercular activity against Mycobacterium tuberculosis H37Rv assessed as reduction in microbial growth incubated for 5 to 7 days by inverted plate count method; type: functional; conditions: time 5-7 day
[8] = system: Mycobacterium tuberculosis; test: Antitubercular activity against Mycobacterium tuberculosis H37Rv assessed as reduction in microbial growth incubated; type: functional; outline: as §2

With `CC(C)=CCC/C(C)=C/Cn1cc(COc2ccccc2O)nn1` the inhibition [1] was “inactive”, the IC50 (Vero) was over 20 µM and the MIC99 [2] was over 100 µM. For the same molecule, the IC50 (Leishmania donovani) was 51.9 µM.
In the case of `C[C@@H]1[C@H](O)[C@@H](C)/C=C/C=C/C=C/C=C/C=C/C=C/C=C/[C@H](O[C@@H]2O[C@H](C)[C@@H](O)[C@H](N)[C@@H]2O)C[C@@H]2O[C@](O)(C[C@@H](O)C[C@@H](O)[C@H](O)CC[C@@H](O)C[C@@H](O)CC(=O)O[C@H]1C)C[C@H](O)[C@H]2C(=O)O` [AMPHOTERICIN B], the IC50 (Leishmania donovani) is reported as 0.11 µM.
For `CCCCCCCCCCCCCn1cc(COc2ccccc2O)nn1`, the inhibition [1] was 63%, the IC50 (Vero) was over 20 µM and the MIC99 [2] was over 100 µM. It also gave an IC50 (Leishmania donovani) of 13.4 µM and a logP [3] of 5.67.
Molecule `CC(C)=CCC/C(C)=C\Cn1cc(COc2ccccc2O)nn1` has an inhibition [1] of 85%, an IC50 (Vero) of over 20 µM and an MIC99 [2] of over 100 µM. The IC50 (Leishmania donovani) was 55 µM.
In the case of `CCCCCc1cn(Cc2ccccc2O)nn1`, the inhibition [4] is reported as “inactive”, the IC50 (Vero) is reported as over 20 µM and the MIC99 [2] is reported as 20 µM. It also gave an IC50 (Leishmania donovani) of over 60 µM.
For `Oc1ccccc1Cn1cc(-c2ccccc2)nn1`, the inhibition [4] was “inactive”, the IC50 (Vero) was over 20 µM and the MIC99 [2] was 20 µM. For the same molecule, the IC50 (Leishmania donovani) was over 60 µM.
With `CCCc1cn(Cc2ccccc2O)nn1` the inhibition [4] was 92%, the IC50 (Vero) was over 20 µM and the MIC99 [2] was 20 µM. The IC50 (Leishmania donovani) was over 60 µM.
`Oc1cc(Cl)ccc1Oc1ccc(Cl)cc1Cl` [TRICLOSAN] showed an MIC99 [2] of 43 µM.
Molecule `CCCCc1cn(Cc2ccc(Oc3ccc(Cl)cc3O)c(Cl)c2)nn1` has an inhibition [5] of 98% and an MIC [6] of 1.5 µM.
`CCCCCCCCc1ccc(Oc2ccccc2)c(O)c1` showed an MIC [7] of 1.9 µM.
With `CCc1cn(Cc2ccc(Oc3ccccc3C)c(O)c2)nn1` the MIC [8] was 3.9 µM.
For `CCCCCc1c(CO)nnn1Cc1ccc2ccccc2c1`, the inhibition [4] was “inactive”, the IC50 (Vero) was over 20 µM and the MIC99 [2] was over 100 µM. It also gave an IC50 (Leishmania donovani) of 31.4 µM.
`CCc1cn(Cc2ccc(Oc3ccccc3C#N)c(O)c2)nn1` gave an MIC [8] of 2.02 µM.
`Cc1ccccc1Oc1ccc(Cn2cc(-c3ccccc3)nn2)cc1O` showed an MIC [8] of at most 11.1 µM.
